Results from ChEMBL document CHEMBL4387719, “Investigation of biaryl heterocycles as inhibitors of Wee1 kinase” (Bioorg Med Chem Lett, 2019).
Calls of active or inactive are those of the source. No cut-off for these calls is given here.

Columns and labels:
Wee1-like protein kinase [1] = target: T1, Wee1-like protein kinase (Homo sapiens, UniProt P30291); experiment: Inhibition of WEE1 in human NCI-H1299 cells assessed as reduction in Cdc2 phosphorylation at Tyr15 residue measured after 6 hrs by ELISA; assay type: cell-based
NCI-H1299 = experiment: Antiproliferative activity against human NCI-H1299 cells after 72 hrs by cell titer glo assay; assay type: functional, cell-based; details: NCI-H1299, 72 h
[2] = Clearance in mouse microsomes; assay type: ADME, Microsome
Wee1-like protein kinase [3] = target: T1, Wee1-like protein kinase; experiment: Binding affinity to wild type N-terminal GST-tagged human WEE1 catalytic domain (215 to 646 residues) expressed in baculovirus expression system measured after 1 hr by TR-FRET assay
MX1 [4] = experiment: (§1) Potentiation of irinotecan-induced antitumor activity against BRCA1/p53 deficient human MX1 cells xenografted in SCID mouse assessed as tumor growth delay at 25 mg/kg/day, po administered every other 2 days for 4 times starting 24 days post-tumor innoculation and measured twice weekly relative to irinotecan; assay type: functional
In short: (§2)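 MX-1 brei (homogenized tumour cell suspension) was injected subcutaneously into the flank of SCID mice. Treatment started at tumour volume ~350 mm³, with dosing beginning on day 24. Arms were vehicle, irinotecan 10 mg/kg/day Q4Dx4, or irinotecan 10 mg/kg/day Q4Dx4 plus test agent 25 mg/kg/day QD, 2 days on/2 days off, for 4 cycles. Tumour volumes were measured twice weekly.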

MX1 [5] = experiment: as §1, with “growth inhibition” for “growth delay”, “starting from” for “starting”, “to control” for “to irinotecan”; assay type: functional; details: read-out: TGI; in short: as §2
MX1 [6] = experiment: as §1, with “inhibition” for “delay”, “times” for “times starting”, “weekly for 43 days in presence” for “weekly”; assay type: functional; details: read-out: TGI; in short: as §2
[7] = Oral bioavailability in mouse; assay type: ADME, organism-based; details: in vivo
MX1 [8] = experiment: Antitumor activity against BRCA1/p53 deficient human MX1 cells xenografted in SCID mouse assessed as tumor growth inhibition at 25 mg/kg/day, po administered every other 2 days for 4 times starting 24 days post-tumor innoculation and measured twice weekly; assay type: functional, organism-based
[9] = Half life in iv dosed mouse; assay type: ADME, organism-based; details: in vivo
[10] = Clearance in iv dosed mouse; assay type: ADME, organism-based; details: in vivo
[11] = AUC in po dosed mouse; assay type: ADME, organism-based; details: in vivo

T1 sequence (P30291 whole entry): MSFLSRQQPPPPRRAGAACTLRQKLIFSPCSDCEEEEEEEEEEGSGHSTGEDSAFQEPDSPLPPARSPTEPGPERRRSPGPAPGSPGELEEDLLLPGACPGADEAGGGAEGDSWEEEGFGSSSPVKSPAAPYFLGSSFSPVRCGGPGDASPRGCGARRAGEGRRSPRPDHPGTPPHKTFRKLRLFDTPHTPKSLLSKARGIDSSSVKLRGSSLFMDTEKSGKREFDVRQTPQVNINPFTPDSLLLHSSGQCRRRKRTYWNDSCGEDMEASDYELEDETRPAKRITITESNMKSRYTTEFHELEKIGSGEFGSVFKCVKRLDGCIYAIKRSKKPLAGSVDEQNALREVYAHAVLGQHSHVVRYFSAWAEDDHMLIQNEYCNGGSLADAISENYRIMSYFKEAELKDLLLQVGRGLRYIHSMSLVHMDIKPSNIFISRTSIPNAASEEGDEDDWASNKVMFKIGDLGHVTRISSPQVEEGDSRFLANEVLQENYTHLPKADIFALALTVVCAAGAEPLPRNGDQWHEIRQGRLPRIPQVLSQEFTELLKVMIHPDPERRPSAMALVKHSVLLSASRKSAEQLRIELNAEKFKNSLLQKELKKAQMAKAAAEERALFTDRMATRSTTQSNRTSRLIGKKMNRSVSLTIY

| EC50 (Wee1-like protein kinase [1]) | EC50 (NCI-H1299) | CLint scaled [2] | Ki (Wee1-like protein kinase [3]) | SMILES | other results |
| --- | --- | --- | --- | --- | --- |
| 19 nM | 210 nM |  |  | CCn1cc(-c2c(Cl)cccc2Cl)c(=O)c2cnc(Nc3ccc4c(c3)CN(C)CC43CC3)nc21 |  |
| 79 nM | 520 nM | 270 mL/min/kg |  | CN1CCN(c2ccc(Nc3ncc4c(=O)c(-c5c(Cl)cccc5Cl)cn(C)c4n3)cc2)CC1 |  |
| 21 nM | 80 nM | 463 mL/min/kg | 0.3 nM | C=Cc1cn(-c2c(Cl)cccc2Cl)c(=O)c2cnc(Nc3ccc4c(c3)CN(C)CC43CC3)nc12 |  |
| 11 nM | 100 nM | 413 mL/min/kg | 0.3 nM | CN1Cc2cc(Nc3ncc4c(=O)c(-c5c(Cl)cccc5Cl)cn(C)c4n3)ccc2C2(CC2)C1 | Activity (MX1 [4]): 48%; inhibition in vivo at 25 mg/kg/day (MX1 [5]): 88%; inhibition in vivo at 25 mg/kg/day (MX1 [6]): 57%; bioavailability [7]: 44%; TGI (MX1 [8]): Active; half-life [9]: 2.7 h; clearance [10]: 25 mL/min/kg; AUC [11]: 6.2 µM·h |
| 22 nM | 460 nM | 582 mL/min/kg | 1 nM | CN1CCN(c2ccc(Nc3ncc4c(=O)c(-c5c(Cl)cccc5Cl)cn(C5CC5)c4n3)cc2)CC1 |  |
| 18 nM | 140 nM | 753 mL/min/kg | 0.6 nM | CN1Cc2cc(Nc3ncc4c(=O)n(-c5c(Cl)cccc5Cl)cc(C(F)F)c4n3)ccc2C2(CC2)C1 |  |
| 28 nM | 130 nM | 727 mL/min/kg | 0.5 nM | Cc1cn(-c2c(Cl)cccc2Cl)c(=O)c2cnc(Nc3ccc4c(c3)CN(C)CC43CC3)nc12 |  |
| 4020 nM | > 10000 nM | 482 mL/min/kg | 0.2 nM | CN1CCN(c2ccc(Nc3ncc4c(=O)c(-c5c(Cl)cccc5Cl)cn(CC(C)(C)O)c4n3)cc2)CC1 |  |
|  |  | 635 mL/min/kg | 1.1 nM | CN1Cc2cc(Nc3ncc4c(=O)n(-c5c(F)cccc5Cl)c5nccn5c4n3)ccc2C(C)(C)C1 |  |
| 25 nM | 60 nM | 320 mL/min/kg |  | CN1Cc2cc(Nc3ncc4c(=O)n(-c5c(Cl)cccc5Cl)cc(CO)c4n3)ccc2C2(CC2)C1 |  |
| 31 nM | 390 nM | 458 mL/min/kg |  | CN1Cc2cc(Nc3ncc4c(=O)c(-c5c(Cl)cccc5Cl)cn(C5CC5)c4n3)ccc2C2(CC2)C1 |  |
| 2850 nM | 7650 nM | 1970 mL/min/kg | 24.4 nM | CN(C)CCn1cc(-c2c(Cl)cccc2Cl)c(=O)c2cnc(Nc3ccc(N4CCN(C)CC4)cc3)nc21 |  |
| 246 nM | 500 nM |  | 0.2 nM | CN1CCN(c2ccc(Nc3ncc4c(=O)c(-c5c(Cl)cccc5Cl)cn(-c5ccccc5)c4n3)cc2)CC1 |  |
| 29 nM | 330 nM | 532 mL/min/kg | 0.6 nM | CN1Cc2cc(Nc3ncc4c(=O)c(-c5c(Cl)cccc5Cl)c[nH]c4n3)ccc2C2(CC2)C1 |  |
| 324 nM | 1720 nM | 582 mL/min/kg |  | CN1CCN(c2ccc(Nc3ncc4c(=O)c(-c5c(Cl)cccc5Cl)cn(C5COC5)c4n3)cc2)CC1 |  |
